Results on 3 substances are retold here after article PMC11143505 (Acta Pharmaceutica Sinica. B, 2024).

As a reminder, the Emax is the greatest response seen or fitted, relative to the assay's reference.

In one data set the target is insulin receptor (Mus musculus, UniProt P15208). In words: Cell-based insulin receptor activation assay. The following applies: C2C12 cells, phospho-AKT (Ser473) HTRF; relative to native insulin = 100%. (In general: Time-resolved FRET reads energy transfer from a long-lived donor to a nearby acceptor.)
The next data set in a line: Pharmacokinetics. Particulars: n = 5; for delay of time to peak concentration: compared with insulin. The format is in vivo, mice.
The subject of another data set is healthy C57 mice. Kind of data set: Biosafety in healthy mice. Particulars: 2 weeks daily; for blood cell counts: n = 5 or 6. Format: in vivo. The procedure, abridged:
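Body weight was recorded every 2 days. After two weeks, blood was collected and blood cell counts were run on an automated veterinary haematology analyser.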

Another data set can be described thus: In vitro stability. The format is physicochemical. Particulars: 1 mg/mL in PBS pH 7.4, 37 °C, 100 rpm, 80 h.
The next data set is described as follows: Dynamic light scattering. The format is physicochemical. The following applies: DLS in PBS, average of three measurements.
Data set [1] can be described thus: Absorption and urine excretion of Cy7-labeled samples. The format is in vivo, mice. Particulars: s.c., n = 3; for time at which fluorescence at the injected site was undetectable: live imaging.
The next data set has as its system healthy C57BL/6 mice. Kind of data set: Hypoglycemia effect in fasted healthy mice. Format: in vivo. Particulars: for number of mice died from hypoglycemia / dose at which mice started to suffer from notable hypoglycemia: n = 6. The procedure, abridged: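 Tail-vein glucose was read by glucose meter at 30 min and 1–6 h. Hypoglycaemic effect was the area above the glycaemic curve and below 3.3 mmol/L. Survival was recorded at 10 U/kg. One-way ANOVA with Tukey test.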

Data set [2] deals with STZ-induced diabetic mice. Kind of data set: Glycemic control in STZ-induced type 1 diabetic mice with IPGTT. Format: in vivo. Particulars: s.c.; for number of mice experiencing hypoglycemia within 4 h post-injection / time for blood glucose to drop to the normoglycemic range: n = 6; for time for blood glucose to drop to the normoglycemic range: fasted STZ diabetic mice; for response to the first glucose challenge (IPGTT): glucose 2 g/kg i.p. at 4.5 h.

Another data set has as its system diabetic mice. Kind of data set: Long-term efficacy in diabetic mice. Particulars: for kidney Masson staining, amount of collagen fiber / kidney PAS staining: Day 14; for kidney H&E pathological features: Day 14, insulin 1 mg/kg, di-PEGylated insulin 3 mg/kg. Format: in vivo. An outline of the steps:
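Diabetes was induced in C57BL/6 mice with STZ 50 mg/kg i.p. in 0.1 mol/L citrate pH 4.5 on 5 consecutive days; only mice with fasting glucose >16.7 mmol/L at 2 weeks were used. […] Serum glycated protein, CREA and BUN were measured by kit on Days 7 and 14. Day-14 kidneys were stained with H&E, PAS and Masson (200×). Dunnett-corrected ANOVA.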

The mark [3] stands for this setting: diabetic mice, Iso-insulin ELISA.

Chain of insulin receptor (P15208 28-748 limits assumed): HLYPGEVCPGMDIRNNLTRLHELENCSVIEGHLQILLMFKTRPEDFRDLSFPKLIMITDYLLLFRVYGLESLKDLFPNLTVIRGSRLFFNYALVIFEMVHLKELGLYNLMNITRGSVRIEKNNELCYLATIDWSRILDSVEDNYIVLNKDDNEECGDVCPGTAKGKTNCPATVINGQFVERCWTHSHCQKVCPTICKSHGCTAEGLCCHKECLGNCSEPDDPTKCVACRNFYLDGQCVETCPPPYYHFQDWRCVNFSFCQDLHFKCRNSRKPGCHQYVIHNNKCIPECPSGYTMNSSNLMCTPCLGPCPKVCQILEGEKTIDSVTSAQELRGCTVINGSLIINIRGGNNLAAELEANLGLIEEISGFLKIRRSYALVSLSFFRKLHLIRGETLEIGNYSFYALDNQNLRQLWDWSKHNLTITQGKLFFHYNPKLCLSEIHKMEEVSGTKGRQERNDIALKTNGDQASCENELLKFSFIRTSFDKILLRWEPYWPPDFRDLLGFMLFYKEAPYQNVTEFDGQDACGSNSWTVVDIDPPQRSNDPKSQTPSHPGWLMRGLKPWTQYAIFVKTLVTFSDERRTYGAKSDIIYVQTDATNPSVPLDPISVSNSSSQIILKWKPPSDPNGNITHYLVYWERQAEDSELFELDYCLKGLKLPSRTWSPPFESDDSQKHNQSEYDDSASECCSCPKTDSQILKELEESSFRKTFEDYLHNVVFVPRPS
Chain of insulin receptor (P15208 753-1372 partner limits assumed): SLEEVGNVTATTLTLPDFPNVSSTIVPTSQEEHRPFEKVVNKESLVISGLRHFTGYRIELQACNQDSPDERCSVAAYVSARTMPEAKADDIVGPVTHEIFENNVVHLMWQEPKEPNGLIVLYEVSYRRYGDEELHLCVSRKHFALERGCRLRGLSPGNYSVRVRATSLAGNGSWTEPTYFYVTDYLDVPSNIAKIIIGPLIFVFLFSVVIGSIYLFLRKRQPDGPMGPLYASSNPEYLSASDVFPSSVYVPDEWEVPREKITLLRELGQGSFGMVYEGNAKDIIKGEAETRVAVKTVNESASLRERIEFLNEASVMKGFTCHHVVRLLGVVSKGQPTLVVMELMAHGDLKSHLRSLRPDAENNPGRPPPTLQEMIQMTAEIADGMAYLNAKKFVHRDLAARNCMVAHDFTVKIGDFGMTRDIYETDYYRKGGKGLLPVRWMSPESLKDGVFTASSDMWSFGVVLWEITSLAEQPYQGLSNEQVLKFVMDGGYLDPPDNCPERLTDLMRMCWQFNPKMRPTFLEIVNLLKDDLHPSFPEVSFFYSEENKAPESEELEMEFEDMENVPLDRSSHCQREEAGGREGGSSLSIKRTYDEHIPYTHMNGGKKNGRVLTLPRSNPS

The substance “di-PEGylated insulin: insulin conjugated with two PEG chains (MW 5000) at Lys B29 and Gly A1” registered an Emax in the data set with insulin receptor of 63.5%. For the same substance, in “Pharmacokinetics” (setting [3]), the “time at which serum concentration was still detected” value turned out to be 12 h and the “delay of time to peak concentration” value is on record as “approximately 1 h”. Besides, the blood cell counts entry in the data set on healthy C57 mice is reported as “no noticeable change”. For the same substance, the “change in transmittance after the assay” value in the data set “In vitro stability” is “less than 2%”. The hydrodynamic size in “Dynamic light scattering” worked out at 8.3 ± 1.1 nm. For the same substance, the “time at which urine fluorescence signals could still be detected” value in data set [1] (Cy7 0.1 mg/kg) came out at 12 h. The “time at which fluorescence at the injected site was undetectable” value in data set [1] is 4 h. Further, the “hypoglycemia in healthy mice” value in the data set with healthy C57BL/6 mice (s.c., 10 U/kg, fasted healthy mice, n = 6, threshold 3.3 mmol/L) is on record as “didn't suffer from hypoglycemia”. In addition, in data set [2] (5 U/kg, STZ diabetic mice), the “number of mice experiencing hypoglycemia within 4 h post-injection” value is given as “no mice”. The “duration of blood glucose management after a single dose” value in data set [2] (15 U/kg, STZ diabetic mice, three IPGTT 2 g/kg) was “over 13 h”. In addition, the “glycated serum protein (GSP) level” value with diabetic mice (2-week treatment, 3 mg/kg daily, n = 6) is recorded as “markedly reduced”. Further, in the data set with diabetic mice, the “kidney Masson staining, amount of collagen fiber” value is listed as “decreased”; the “kidney PAS staining” value is recorded as “preserved glomerular basement membrane”; the “kidney H&E pathological features” value is given as “somewhat attenuated”.
Take “mono-PEGylated insulin: insulin conjugated with one PEG chain (MW 5000) at Lys B29”: in the data set with insulin receptor, the Emax is 95.7%. For the same substance, the “delay of time to peak concentration” value in the data set “Pharmacokinetics” (setting [3]) is listed as “approximately 1 h”. In addition, the “time at which fluorescence at the injected site was undetectable” value in [1] was 4 h. Further, in the data set on healthy C57BL/6 mice (healthy mice, from area under the hypoglycemia line, 10 U/kg vs 1 U/kg insulin), the “increase in maximum tolerated dose” value was “didn't show a significant improvement”. For the same substance, in the data set on healthy C57BL/6 mice (s.c., 10 U/kg, healthy mice), the “number of mice died from hypoglycemia” value is given as 5. In the data set with healthy C57BL/6 mice (s.c., fasted healthy mice), the “dose at which mice started to suffer from notable hypoglycemia” value was 2 U/kg. Moreover, in [2] (5 U/kg, STZ diabetic mice), the “number of mice experiencing hypoglycemia within 4 h post-injection” value was determined as 4. Moreover, in data set [2] (5 U/kg), the “time for blood glucose to drop to the normoglycemic range” value is at most 30 min and the “response to the first glucose challenge (IPGTT)” value was “moderate efficacy but failed to lower blood glucose to normoglycemic levels”. Also, the “response to the following two additional IPGTTs” value in [2] (5 U/kg, glucose 2 g/kg i.p. at 7.5 and 10.5 h) was “didn't exhibit glucose-lowering effects”.
In the case of “insulin: Recombinant human insulin (26 U/mg) from Tonghua Dongbao Pharmaceutical [reference compound]”, the Emax in the data set with insulin receptor is given as 100%. In the data set “Pharmacokinetics” (healthy mice, insulin ELISA), the “time at which serum concentration was essentially undetectable” value amounted to 4 h. Besides, in the data set with healthy C57 mice (H&E), the “inflammatory cell infiltration in the skin at the injection site” value is listed as “No significant inflammatory cell infiltration”. In addition, the blood cell counts result in the data set on healthy C57 mice is recorded as “no noticeable change”. Also, the hydrodynamic size in the data set “Dynamic light scattering” was 4.1 ± 0.2 nm. Also, the “fluorescence retention rate at the injected site” value in data set [1] (4 h post-injection) is 50%. Moreover, in [1] (Cy7 0.1 mg/kg, IVIS imaging of urine), the “time of maximum urine fluorescence signal” value turned out to be 2 h. The “time at which urine fluorescence was close to the background value” in data set [1] (Cy7 0.1 mg/kg) is on record as 4 h. Besides, in the data set on healthy C57BL/6 mice (s.c., 10 U/kg, healthy mice), the “number of mice died from hypoglycemia” value came to 4. Also, in the data set with healthy C57BL/6 mice (s.c., fasted healthy mice), the “dose at which mice started to suffer from notable hypoglycemia” value amounted to 2 U/kg. The “number of mice experiencing hypoglycemia within 4 h post-injection” value in [2] (5 U/kg, STZ diabetic mice) amounted to 5. In data set [2] (5 U/kg), the “time for blood glucose to drop to the normoglycemic range” value is at most 30 min and the “response to the first glucose challenge (IPGTT)” value is “didn't show any efficacy in lowering blood glucose”. Further, in the data set with diabetic mice, the “kidney Masson staining, amount of collagen fiber” value is on record as “decreased”; the “kidney PAS staining” value was “thicker glomerular basement membrane and incomplete brush border”; the “kidney H&E pathological features” value is “somewhat attenuated”.
